According to PubChem BioAssay:
Unmarked numbers belong to inactive results. Results filed as inconclusive are left out. Active and inactive are the calls of the source.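 Rule for the calls, unless noted: active = RAM network inhibition above 8.4% in each of two replicates, 3 SD over the compound average; inconclusive = above 8.4% inhibition in only one replicate; inactive = 8.4% inhibition or less in each replicate.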

What was measured:
[1] = S. cerevisiae growth inhibition in permissive medium (OD615), pilot counter-assay for S. cerevisiae lifespan shortening project, permissive growth control (AID 705;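 active = growth inhibition above 25% in both replicates, a cutoff set 3 SD above the mean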); details: OD615, 24 h, at 10 µM, stronger effect = higher value
In short: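 System – S. cerevisiae with engineered DeaD lifespan system · Buffer or medium – SC raffinose/galactose permissive medium · Schedule – cells pre-grown 4 h, then 24 h compound exposure, 30 °C humidified · Technique – culture turbidity as optical density at 615 nm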

[2] = S. cerevisiae growth inhibition in restrictive medium, OD615, pilot screen, restrictive growth control, yeast lifespan reduction project (AID 706;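 active = growth inhibition above a set limit, 3 SD over mean compound inhibition, in both replicates, cut at about 43% in these data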;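 note: modified DeaD lifespan yeast strain shifted to restrictive glucose medium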); details: OD615, 48 h, at 10 µM, stronger effect = higher value
In short: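 Material: engineered S. cerevisiae DeaD strain / Medium: glucose-based CSMM-D restrictive medium / Compound: single dose of 10 µM compound final, 0.25% DMSO / Timing: 4 h pre-incubation, 48 h exposure at 30 °C / Technique: OD615 absorbance reading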

[3] = doxorubicin toxicity protection in MRP-1 cells – H69AR cells, CellTiter-Glo, duplicate, MRP-1 activator project, pilot screen (AID 807;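 active = viability increase at or above a cutoff of the median across tested compounds plus 3 SD, cut at about 8.5% in these data, passing the limit was not always enough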;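 note: compound pretreatment 18-22 h then 72 h combined with doxorubicin; 0% = doxorubicin alone and 100% = vehicle without doxorubicin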); details: H69AR viability with doxorubicin, CellTiter-Glo luminescence; at 10 µM; stronger effect = higher value
[4] = viability of HCT116 without oncogenic beta-catenin – human colon tumor cells, pilot screen (AID 823;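 active = cell viability at or below a set limit in both duplicate runs, the limit being the all-compound median minus 4 SD, cut at about 23% in these data, passing the limit was not always enough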;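 note: 0% = wells killed by 20 µM Hyamine and 100% = untreated DMSO cell wells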); details: HCT116 beta-catenin knockout viability, CellTiter-Glo, 60 h; at 10 µM; stronger effect = lower value
[5] = viability of PTEN-null HCT116 cells – cell-based, HCT116 clonal line, CellTiter-Glo, pilot screen (AID 824;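 active = viability at or below 27.92% in each of two runs, the all-compound median minus 4 SD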;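 note: 0% = 20 µM Hyamine control and 100% = vehicle cell control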); details: HCT116 PTEN-deleted viability, 60 h, at 10 µM, stronger effect = lower value
[6] = RAM pathway blockade in budding yeast – dse1pr::URA3 reporter, 5-FOA selection, pilot screen (AID 869;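 active = inhibition over a set limit, the all-compound mean plus 3 SD, in both replicate runs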;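 note: 0% = DMSO wells with no growth and 100% = 10 µM 1-NA-PP1 with full growth; RAM network block rescues cells from 5-FOA so hits raise OD615 growth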); details: S. cerevisiae dse1pr::URA3 5-FOA growth, OD615, 2 d; at 10 µM; stronger effect = higher value; strain carries analog-sensitive mutant Cbk1 kinase
[7] = RAM signaling pathway blockade in yeast – S. cerevisiae, Pdr1DBD-CYC8 efflux-inhibited sensitized strain, primary screen (AID 1298);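 note: 0% = DMSO untreated cells without growth and 100% = 10 µM 1-NA-PP1 full growth; higher means more yeast growth rescued from 5-FOA killing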; details: S. cerevisiae cbk1-as DSE1-URA3 strain, 5-FOA growth OD615, 2 d; at 50 µM; stronger effect = higher value

Structure (SMILES)	growth inhibition [1] [%]	growth inhibition [2]	viability increase [3] [%]	viability [4]	viability [5]	inhibition [6] [%]	RAM network inhibition [7] [%]
Cn1c(=O)c2c(SC3CCCC3)nc(C3CC3)nc2n(C)c1=O	3.3	-9.07%	1.43	91%	86.3%	2.54	2.78
CC(C)(C)c1nc(CN2CCCCC2)cc(CN2CCCCC2)c1O	-13.8	-12.6%	-5.26	70.8%	76.2%	0.505	1.19
CN1CCN(C(=O)C2CCCCC2C(=O)O)CC1 (configuration not stated)	0.81	-12.5%	-1.14	99.4%	99.1%	2.02	-0.26
CN1CCN(c2cc(=O)n(C3CCCCC3)c(=O)[nH]2)CC1	-17.5	-8.34%	0.57	101%	103%	1.9	1.26
Cc1cccc(Nc2ncnc3nc[nH]c23)c1	3.02	32.5%	-1.96	101%	97.6%	2.31	3.11
Cc1ccc(-n2c(SCC(=O)Nc3cc(C)on3)nc3c(c2=O)SC(C)C3)cc1 (configuration not stated)	-1.77	-14.4%	-2.56	87.5%	88.4%	0.5	2.13
COc1ccc(-c2nc(C#N)c(NC(C)C)o2)cc1	-4.08	-2.25%	-0.02	90.4%	93.8%	2.67	3.99
COc1ccc(C2N3CC4(C)CN2CC(C)(C3)C4O)cc1 (configuration not stated)	-17.7	-6.65%	0.42	106%	97.2%	1.22	-0.16
CCOC(=O)N1CCC(NC(=O)c2ccc(NC(=O)C3CCCO3)cc2)CC1 (configuration not stated)	-10.8	-9.25%	0.49	97.8%	105%	1.09	-0.36
O=C(C1CCC(CNc2c(N3CCOCC3)c(=O)c2=O)CC1)N1CCN(c2ccccc2)CC1 (configuration not stated)	-0.4	-8.31%	-1.19	95.8%	83.7%	2.86	1.31
Cn1c(NC(=O)c2ccc3c(c2)OCO3)cc(=O)n(C)c1=O	-5.14	-2.67%	0.04	98.5%	92.3%	1.05	-2.06
CNC(=O)c1nnc(Cc2ccc(F)cc2)o1	2.65	1.31%	-0.04	93.8%	98.9%	0.195	2.48
COc1ccc(N(CC(=O)N2CCCCC2)S(=O)(=O)c2c(C)nn(C)c2C)cc1	-5.81	5.36%	-2.35	105%	96.7%	1.69	2.99
O=C(CSc1nc2c([nH]c3ccccc32)c(=O)n1-c1cccc(Cl)c1)N1CCOCC1	-16.6	-12.8%	-3.3	79.6%	79.9%	1.64	3.01
CC(=O)Nc1ccc(NC(=O)CCC(=O)NCCO)cc1	-10.7	-16.7%	-0.28	90.8%	92.8%	0.825	5.19
C=CCSc1nc2c(c(=O)[nH]1)C(C(C)C)C(C#N)=C(N)O2 (configuration not stated)	0.845	1.47%	-2.3	101%	101%	1.75	1.88
CC1Cc2ccccc2N1C(=O)CSC1=NCCS1 (configuration not stated)	7.58	50.5% (active)	-6.91	92.6%	95.2%	2.67	6.64
O=C(Nc1nnc(-c2ccc3c(c2)OCCO3)o1)c1ccc(Cc2ccccc2)cc1	-7.6	6.34%	-4.05	46.1%	40.9%	1.59	4.3

Structure (SMILES)	growth inhibition [1] [%]	growth inhibition [2]	viability increase [3] [%]	viability [4]	viability [5]	inhibition [6] [%]	RAM network inhibition [7] [%]
CCOC(=O)c1nnn(-c2nonc2N)c1CN(C)Cc1ccccc1	-7.27	-11.5%	-4.12	84%	88.1%	2.05	4.2
COCCN1Cc2cccc(C(=O)NCc3ccccn3)c2C1=O	-2.71	-0.385%	-0.59	103%	110%	0	1.61
CC(C)(C)c1ccc(S(=O)(=O)N2CCCCC2C(=O)NCc2ccccn2)cc1 (configuration not stated)	-24.9	-29%	-2.34	93%	84.6%	0.13	5.71
CCOC(=O)C1CCCN(c2c(NCCCN3CCCC(C)C3)c(=O)c2=O)C1 (configuration not stated)	3.9	3.15%	-0.04	99.1%	94.4%	2.96	-0.87
C=C(C)CSc1nnc(-c2cc(OC)c(OC)c(OC)c2)n1N	8.03	7.75%	-1.01	95.2%	97.8%	0.94	4
CC1CC(C)(C)Nc2ccc(OC(=O)c3ccco3)cc21 (configuration not stated)	7.66	5.69%	-7.85	1.57% (active)	1.59% (active)	0.51	3.36
CC1(C)CC(=O)C=C(NCCc2ccc(S(N)(=O)=O)cc2)C1	-8.44	-12%	-0.64	94.3%	96.2%	1.18	1.82
COc1cc(/C=N/n2cnnc2)ccc1OC(=O)c1ccncc1	-13.9	-15.2%	-2.23	92.9%	99.1%	1.43	1.08
O=C(NCCO)c1ccc(-c2nnc(N3CCOCC3)c3ccccc23)cc1	-8.54	-14.4%	0.15	89.1%	89.6%	0.425	3.24
CCc1nc2oc(C(=O)c3ccccc3)c(N)c2c2c1COC(C)(C)C2	-10.5	-9.15%	-4.48	81.6%	80.1%	0.79	0.85
CCOC(=O)C1=C(C)NC(C)=C(C(=O)OCC)C1c1nc2ccccc2[nH]1	-21.8	-11.2%	-1.33	96.2%	96.3%	0.96	1.43
COc1ccc2oc(-c3ccccc3)c(C(=O)N3CCOCC3)c2c1	2.58	-8.54%	-3.95	94.3%	90%	1.52	5.28
Cc1cccc(OCCn2c(=O)n(C)c3ccccc32)c1	-9.27	-5.27%	-2.39	85.3%	83%	0.755	0.1
C=CCSC1=NC(N)=C(C#N)C2(CCCCC2)C1C(N)=O (configuration not stated)	-4.98	2.22%	-1.39	92.5%	96.6%	0.77	2.04
O=C(CSc1nnc(-c2ccccn2)n1Cc1ccco1)c1ccc(Cl)cc1	1.63	23.2%	-2.56	85.8%	82%	2.6	4.4
CC1CN(c2nc3c(c(=O)[nH]c(=O)n3C)n2Cc2ccccc2F)CC(C)O1 (configuration not stated)	-3.05	2.61%	-1.3	99.1%	90.7%	1.68	0.95
CCCc1ncc(C(O)c2cccc(OC)c2OC)n1C (configuration not stated)	-11	-23%	-2.63	95.9%	94.4%	0.71	1.45
COC(=O)C1=C(C)N2C(=O)CSC2=NC1c1ccc2c(c1)OCO2 (configuration not stated)	5.86	53.2% (active)	0.55	93.3%	98.8%	0.03	0.78
